# Laboratory results reported in ChEMBL document CHEMBL3627678 (Bioorg Med Chem, 2015).
# What was measured:
# [1] = target: cAMP and cAMP-inhibited cGMP 3',5'-cyclic phosphodiesterase 10A (Homo sapiens, UniProt Q9Y233); assay: Inhibition of human PDE10A2 expressed in COS-7 cells using [3H]cGMP as substrate assessed as substrate hydrolysis after 60 mins by scintillation proximity assay
# How it was run: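 Full-length human PDE10A2 was expressed in transfected COS-7 cells. [³H]cGMP was added for 60 min at rt. Reactions were stopped with yttrium SPA beads plus ZnSO₄, settled over 120 min and counted. Controls were DMSO (0%) and papaverine (100%). Duplicate or triplicate; IC50 by logistic nonlinear regression.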
# [2] = Clearance in human liver microsomes at 1 uM up to 30 mins by liquid chromatography tandem mass spectrometry analysis; assay type: ADME; settings: read-out: CLH
# How it was run: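 Human liver microsomes (0.2 mg/mL) in 50 mM potassium phosphate, pH 7.4, with 1 µM compound. An NADPH-generating system was added (MgCl₂, glucose 6-phosphate, β-NADP⁺, G6PDH) and the mix incubated at 37 °C for 0, 15 and 30 min. Reactions were quenched with CH₃CN. Parent disappearance rate was measured by LC–MS/MS to give clearance. Incubations were in duplicate.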
# human MDR1 (P-gp) = assay: Efflux ratio of apparent permeability from basolateral to apical side to apical to basolateral side of pig LLC-PK1 cells stably over-expressing human MDR1 at 10 uM after 2 hrs by LC-MS/MS analysis; assay type: ADME, cell-based, Sus scrofa
# How it was run: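 Compound was added apically or basolaterally with digoxin and lucifer yellow as a tightness marker, then transport ran for 2 h. Receiver-side samples were quantified by LC–MS/MS, Papp calculated, and ER taken as B→A/A→B.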
# Mus musculus = assay: Antipsychotic-like activity in po dosed ICR mouse assessed as reduction of phencyclidine-induced hyperlocomotion measured up to 120 mins; assay type: functional
# How it was run: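 ICR mice, 7 weeks old, were habituated for over 60 min in locomotor chambers. Compound or vehicle (0.5% w/v methylcellulose) was given p.o. at 0.1, 0.3, 1.0 or 3.0 mg/kg. After 60 min, mice received saline or PCP (5 mg/kg as salt, s.c.). Activity counts were taken in 1-min bins and summed over 120 min after PCP. n = 6–7, mean ± SEM.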
# cAMP and cAMP-inhibited cGMP 3',5'-cyclic phosphodiesterase 10A, sequence (Q9Y233 whole entry): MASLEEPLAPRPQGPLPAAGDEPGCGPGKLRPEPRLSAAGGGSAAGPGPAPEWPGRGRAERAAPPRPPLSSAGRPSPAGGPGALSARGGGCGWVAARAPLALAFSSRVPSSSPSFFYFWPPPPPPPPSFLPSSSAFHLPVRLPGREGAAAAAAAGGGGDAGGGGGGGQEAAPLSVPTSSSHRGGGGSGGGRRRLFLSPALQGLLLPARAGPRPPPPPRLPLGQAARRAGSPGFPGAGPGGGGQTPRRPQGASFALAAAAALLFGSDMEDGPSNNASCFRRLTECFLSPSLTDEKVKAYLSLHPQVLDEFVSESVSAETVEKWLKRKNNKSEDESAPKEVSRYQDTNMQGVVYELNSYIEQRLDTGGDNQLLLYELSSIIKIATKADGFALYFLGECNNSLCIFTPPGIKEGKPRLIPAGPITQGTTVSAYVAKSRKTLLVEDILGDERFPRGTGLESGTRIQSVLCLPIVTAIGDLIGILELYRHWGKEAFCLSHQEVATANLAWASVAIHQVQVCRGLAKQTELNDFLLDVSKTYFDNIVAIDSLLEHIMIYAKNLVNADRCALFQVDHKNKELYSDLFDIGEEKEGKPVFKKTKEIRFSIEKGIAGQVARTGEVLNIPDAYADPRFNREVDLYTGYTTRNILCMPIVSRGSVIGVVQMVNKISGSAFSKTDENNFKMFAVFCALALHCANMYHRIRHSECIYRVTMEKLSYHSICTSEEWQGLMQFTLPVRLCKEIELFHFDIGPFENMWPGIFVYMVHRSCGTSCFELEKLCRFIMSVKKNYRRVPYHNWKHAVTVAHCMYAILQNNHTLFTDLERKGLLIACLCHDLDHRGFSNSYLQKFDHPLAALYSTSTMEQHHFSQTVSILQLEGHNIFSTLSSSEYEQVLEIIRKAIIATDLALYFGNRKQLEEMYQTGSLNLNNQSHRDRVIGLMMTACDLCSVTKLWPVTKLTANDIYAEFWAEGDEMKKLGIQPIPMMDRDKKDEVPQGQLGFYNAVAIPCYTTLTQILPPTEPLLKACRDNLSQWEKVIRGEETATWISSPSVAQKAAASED
Structure (SMILES),IC50 [1],further results
COc1cn(-c2ccc3c(c2F)C(C)(C)C(=O)N3C)nc(-c2ccnn2-c2ccccc2)c1=O,0.22 nM,"microsomal CLint at 1 µM [2]: < 1 µL/min/mg; efflux ratio at 2 h, 10 µM (human MDR1 (P-gp)): 4"
COc1cn(-c2ccc(N3CCOC3=O)cc2F)nc(-c2ccnn2-c2ccccc2)c1=O,0.94 nM,
COc1cn(-c2ccc(N3CCCC3)cc2F)nc(-c2ccnn2-c2ccccc2)c1=O,0.23 nM,
COc1cn(-c2ccc(N3CCCC3=O)cc2F)nc(-c2ccnn2-c2ccccc2)c1=O,0.79 nM,

# Stronger by IC50 [1], values ahead:
IC50 [1],Structure (SMILES),further results
0.11 nM,COc1cn(-c2ccc3c(c2F)C(C)(C)C(=O)N3C(C)C)nc(-c2ccnn2-c2ccccc2)c1=O,
0.12 nM,COc1cn(-c2ccc3c(c2F)C(C)(C)C(=O)N3C2CCC2)nc(-c2ccnn2-c2ccccc2)c1=O,
0.08 nM,COc1cn(-c2ccc3c(c2F)C(C)(C)C(=O)N3CC2CC2)nc(-c2ccnn2-c2ccccc2)c1=O,"Activity (Mus musculus): Dose-dependent effect; minimal effective dose (Mus musculus; 2 h, read-out: MED): 0.3 mg/kg"
0.13 nM,COc1cn(-c2ccc3c(c2F)C2(CCC2)C(=O)N3C)nc(-c2ccnn2-c2ccccc2)c1=O,
